Experimental findings from ChEMBL document CHEMBL1649247, “Fluoroquinolone resistance in Mycobacterium tuberculosis and mutations in gyrA and gyrB” (2009) are described below.

Experiment [1] has as its system Mycobacterium tuberculosis. Nature of the experiment: Antimycobacterial activity against Mycobacterium tuberculosis 08-0762 by resazurin microtiter assay. The format is functional. An outline of the steps: (§1)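 Isolates taken from fresh Löwenstein-Jensen subcultures grown at 37°C for at most 4 weeks. Drug stocks 1 mg/ml in 0.1 N NaOH, filter sterilized, stored at −20°C less than 2 months. MIC read by resazurin microtiter assay following a previously described protocol.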
A general note: Alamar Blue is a resazurin reagent that responds to reducing activity.

In experiment [2] the test system is Mycobacterium tuberculosis. The experiment is described as follows: Antimycobacterial activity against Mycobacterium tuberculosis 08-0764 by resazurin microtiter assay. Format: functional. An outline of the steps: as §1
The test system of experiment [3] is Mycobacterium tuberculosis. Nature of the experiment: Antimycobacterial activity against Mycobacterium tuberculosis 08-0774 by resazurin microtiter assay. Format: functional. An outline of the steps:
as §1

For experiment [4], the system named is Mycobacterium tuberculosis. Nature of the experiment: Antimycobacterial activity against Mycobacterium tuberculosis 08-0781 by resazurin microtiter assay. The format is functional. An outline of the steps:
as §1

Experiment [5] concerns Mycobacterium tuberculosis. Nature of the experiment: Antimycobacterial activity against Mycobacterium tuberculosis 08-0782 by resazurin microtiter assay. The format is functional. An outline of the steps: as §1
In experiment [6] the test system is Mycobacterium tuberculosis. The experiment is described as follows: Antimycobacterial activity against Mycobacterium tuberculosis 08-0789 by resazurin microtiter assay. The format is functional. An outline of the steps: as §1
In experiment [7] the test system is Mycobacterium tuberculosis. The experiment is described as follows: Antimycobacterial activity against Mycobacterium tuberculosis 08-0762 assessed as microbial susceptibility by agar proportion method. The format is functional, organism-based. An outline of the steps: (§2)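 Clinical isolates freshly subcultured on Löwenstein-Jensen medium, held at 37°C no longer than 4 weeks. Fluoroquinolone stocks 1 mg/ml in 0.1 N NaOH, filter sterilized, kept at −20°C under 2 months. Standard proportion method on 7H11 agar; breakpoints 2 mg/liter ofloxacin, 0.5 mg/liter moxifloxacin and gatifloxacin; scored susceptible or resistant.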

The subject of experiment [8] is Mycobacterium tuberculosis. Nature of the experiment: Antimycobacterial activity against Mycobacterium tuberculosis 08-0764 assessed as microbial susceptibility by agar proportion method. The format is functional, organism-based. The essentials: as §2
In experiment [9] the test system is Mycobacterium tuberculosis. Nature of the experiment: Antimycobacterial activity against Mycobacterium tuberculosis 08-0774 assessed as microbial susceptibility by agar proportion method. The format is functional, organism-based. The essentials: as §2
For experiment [10], the system named is Mycobacterium tuberculosis. Nature of the experiment: Antimycobacterial activity against Mycobacterium tuberculosis 08-0781 assessed as microbial susceptibility by agar proportion method. Format: functional, organism-based. An outline of the steps: as §2
Experiment [11] deals with Mycobacterium tuberculosis. Nature of the experiment: Antimycobacterial activity against Mycobacterium tuberculosis 08-0782 assessed as microbial susceptibility by agar proportion method. Format: functional, organism-based. The essentials: as §2
Experiment [12] concerns Mycobacterium tuberculosis. The experiment is described as follows: Antimycobacterial activity against Mycobacterium tuberculosis 08-0789 assessed as microbial susceptibility by agar proportion method. The format is functional, organism-based. The essentials:
as §2

SMILES strings stand for the structures. Converted amounts (≈) assume the structure as drawn. The source made the active and inactive calls.

As for `COc1c(N2CCNC(C)C2)c(F)cc2c(=O)c(C(=O)O)cn(C3CC3)c12` (stereo unspecified) [GATIFLOXACIN], the MIC was at most 0.062 µg/mL in experiment [1]; at most 0.062 µg/mL in [2]; at most 0.062 µg/mL in experiment [3]; at most 0.062 µg/mL in experiment [4]; 0.125 µg/mL (≈ 0.333 µM) in experiment [5]; at most 0.062 µg/mL in experiment [6]. The outcome in [7], in [8], in [9], in [10], in experiment [11] and in [12] was Active.

On to `COc1c(N2C[C@@H]3CCCN[C@@H]3C2)c(F)cc2c(=O)c(C(=O)O)cn(C3CC3)c12` [MOXIFLOXACIN], for which the MIC in [1], in experiment [2], in [3], in experiment [4], in experiment [5] and in experiment [6] was at most 0.125 µg/mL each time. Also, the result in experiment [7], in [8], in [9], in experiment [10], in experiment [11] and in [12] was Active.

For the compound `CC1COc2c(N3CCN(C)CC3)c(F)cc3c(=O)c(C(=O)O)cn1c23` (stereo unspecified) [OFLOXACIN], the MIC in [1] was 0.5 µg/mL (≈ 1.38 µM); in experiment [2] it was 0.5 µg/mL (≈ 1.38 µM); in experiment [3] it was at most 0.25 µg/mL; in experiment [4] it was at most 0.25 µg/mL; in experiment [5] it was 0.5 µg/mL (≈ 1.38 µM); in experiment [6], 0.5 µg/mL (≈ 1.38 µM). Besides, the outcome in experiment [7], in experiment [8], in experiment [9], in [10], in experiment [11] and in [12] was Active.

For orientation: MIC means the smallest concentration in the dilution series that meets the test's criterion for growth inhibition. A lower MIC goes with a more susceptible organism.
